The source made the active and inactive calls. No cut-off for these calls is given here.
Columns and labels:
[1] = Clearance in C57BL/6 mouse at 1 mg/kg, iv; format: ADME, organism-based; conditions: in vivo
Outline: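 Female C57BL/6 mice, single IV dose of 1 mg/kg given as a solution in 10% NMP, 10% Solutol HS15 and 80% saline. Parameters come from the plasma concentration–time profile.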

[2] = AUC (0 to infinity) in C57BL/6 mouse at 5 mg/kg, po; format: ADME, organism-based; set-up: route oral, time infinity, dose 5 mg/kg; conditions: in vivo
Outline: (§1)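 Female C57BL/6 mice, single oral dose of 5 mg/kg in 0.5% methyl cellulose + 0.2% Tween 80 (w/w). Bioavailability is calculated against the 1 mg/kg IV arm.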

[3] = Oral bioavailability in C57BL/6 mouse at 5 mg/kg; format: ADME, organism-based; conditions: in vivo; outline: as §1
[4] = tested on: KOPN-8; assay: Anti-proliferative activity against human KOPN-8 cells harboring MLL/ENL fusion protein assessed as cell growth inhibition measured after 4 days by Cell Titre Glo Luminescent Cell viability assay; format: functional, cell-based; conditions: KOPN-8, 96 h
Outline: (§2)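 Leukemia lines plated in triplicate in RPMI 1640 at 37 °C, 5% CO2. 9-point dose response from 10 μM top concentration with 1:3 serial dilutions, 0.1% DMSO final; DMSO vehicle control column. Cellular ATP read by CellTiter-Glo at day 0 and after 4 days. Averages from three independent experiments.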

[5] = tested on: RS4-11; assay: Anti-proliferative activity against human RS4-11 cells harboring MLL/AF4 fusion protein assessed as cell growth inhibition measured after 4 days by Cell Titre Glo Luminescent Cell viability assay; format: functional, cell-based; conditions: RS4-11, 96 h; outline: as §2
[6] = tested on: HL-60; assay: Anti-proliferative activity against human HL-60 cells harboring MLL wild-type protein assessed as cell growth inhibition measured after 4 days by Cell Titre Glo Luminescent Cell viability assay; format: functional, cell-based; conditions: HL-60, 96 h; outline: as §2
[7] = tested on: K562; assay: Anti-proliferative activity against human K562 cells harboring MLL wild-type protein assessed as cell growth inhibition measured after 4 days by Cell Titre Glo Luminescent Cell viability assay; format: functional, cell-based; conditions: K562, 96 h; outline: as §2
[8] = Toxicity in SCID mouse xenografted with human MV4-11 cells assessed as signs of toxicity at 100 mg/kg, po administered daily for 26 days; format: organism-based; conditions: in vivo, 624 h, time 26 day
Outline: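 Female C.B-17 SCID mice bearing subcutaneous MV4;11 flank tumors (5×10^6 cells with Matrigel 1:1), treated once tumors averaged about 100 mm3. Dosed 100 mg/kg daily by oral gavage for 26 days in 0.5% MC + 0.2% Tween 80 vehicle. Body weight measured daily.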

[9] = Toxicity in SCID mouse xenografted with human MV4-11 cells assessed as change weight loss at 300 mg/kg, po qd administered daily for 15 days; format: organism-based; conditions: in vivo, 360 h, time 15 day
Outline: (§3)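 Female C.B-17 SCID mice, 5–6 weeks old, implanted subcutaneously in the right flank with 5×10^6 MV4;11 cells in 1:1 Matrigel. Randomized at about 200 mm3. Dosed 300 mg/kg by oral gavage once daily for 15 days in 0.5% MC (400 cP) + 0.2% Tween 80 at 10 mL/kg. Body weight measured daily; caliper volume (0.5×W×W×L) three times weekly.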

[10] = Toxicity in SCID mouse xenografted with human MV4-11 cells assessed as signs of toxicity at 300 mg/kg, po qd administered daily for 15 days; format: organism-based; conditions: in vivo, 360 h, time 15 day; outline: as §3
[11] = tested on: MV4-11; assay: Anti-tumor activity against luciferase-tagged human MV4-11 cells xenografted in NCG mouse assessed as induction of CD11b protein in human CD45+ cells at 150 mg/kg, po administered daily for 4 days measured after 48 hrs by qRT-PCR analysis; format: functional, organism-based; conditions: time 4.0 day, in the assay text read “flow cytometry analysis” for “qRT-PCR analysis”
Outline: (§4)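 Female NCG mice, 5–6 weeks old, given 5×10^6 luciferase-tagged MV4;11 cells IV via tail vein. Randomized at log-phase disease (day 27). Dosed 150 mg/kg oral gavage daily for 4 days in MC/Tween 80 vehicle. Read-outs 48 h after the last dose, five mice per group, mean ± SEM: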

[12] = tested on: MV4-11; assay: Anti-tumor activity against luciferase-tagged human MV4-11 cells xenografted in NCG mouse assessed as reduction in number of CD45+/CD33+ cells at 150 mg/kg, po administered daily for 4 days measured after 48 hrs by flow cytometry; format: functional, organism-based; conditions: time 4.0 day; outline: as §4

- clearance [1]: 0.945 mL/min/kg
- AUC(0-inf) [2]: 43600 ng·h/mL
- F [3]: 49.4%
- IC50 [5]: 1000 nM
- IC50 [6]: > 10000 nM
- IC50 [7]: > 10000 nM
SMILES: C=CC(=O)N1C[C@@H]2C[C@H]1CN2S(=O)(=O)c1ccc(N2CC(CN3CCC([C@@](CN4CCC4)(c4cccc(F)c4)[C@H]4CCC[C@@H]4NC(=O)OC)CC3)(OC)C2)cc1
- IC50 [4]: 110 nM
- Activity [8]: Non-Toxic
- Activity [9]: Non-Toxic
- Activity [10]: Non-Toxic
- Activity [11]: Active
- Activity [12]: Active
